# Published values pooled from the literature.
# Lines come from different studies, so protocols differ.
# Target: Myosin light chain kinase, smooth muscle (MYLK, Homo sapiens, UniProt Q15746)
Compound,effect on,mode,technique,cell line,tested at,quantity,result
Cn1cnc(Br)c1C1=CN(c2ncnc3[nH]cnc23)CCS1,enzyme activity,inhibitor,radiometric,,50 nM,inhibition,33.5%
Oc1ccc(-c2nc(-c3ccncc3)c(-c3ccc(F)cc3)[nH]2)cc1,cell-free assay,,,,0.5 µM,remaining signal,106%
O=C(Nc1cnn(-c2csc(C(=O)NC3COC3)c2)c1)Nc1ccccc1Cl,enzyme activity,inhibitor,,,5 µM,remaining activity,97.5%
Cn1c(=O)n(-c2ccc(C(C)(C)C#N)cc2)c2c3cc(-c4cnc5ccccc5c4)ccc3ncc21,enzyme activity,inhibitor,,,10 µM,remaining activity,109%
Cn1nc(C(=O)NCc2ccc(C(=O)O)cc2)cc1-c1ccc2[nH]ccc2c1,cell-free assay,,competition with immobilised ligand,,0.1 µM,remaining binding,62%
O=C1c2ccccc2-c2n[nH]c3cccc1c23,enzyme activity,inhibitor,,,0.5 µM,activity vs control,48%
CC(C)(C)C(=O)c1sc(NC2CCCCC2)nc1N,enzyme activity,inhibitor,,,10 µM,remaining activity,74%
Cc1cnn2ncc(-c3ccnc(N(C)C)n3)c2c1,binding,,,,1 µM,remaining binding,99%
CC(=O)Nc1c(C(C)=O)c(=O)n(C)c2nc(-c3ccc(Cl)cc3Cl)c(-c3ccc(Cl)cc3)cc12,cell-free assay,,competition with immobilised ligand,,1 µM,remaining binding,100%
COc1cc(/C=C/C(=O)CC(=O)/C=C/c2ccc(O)c(OC)c2)ccc1O,enzyme activity,inhibitor,,,1 µM,activity vs control,70%
Cn1cncc1C1=CN(c2ncnc3[nH]cnc23)CCS1,enzyme activity,inhibitor,radiometric,,50 nM,inhibition,18.2%
FC(F)c1nc2ccccc2n1-c1nc(N2CCOCC2)nc(N2CCOCC2)n1,enzyme activity,inhibitor,,,10 µM,remaining activity,91%
COc1cc(Nc2cnc(C#N)c(O[C@H](C)CN(C)C)n2)ncc1-c1cnn(C)c1,enzyme activity,inhibitor,radiometric,,10 µM,remaining activity,103%
C[C@H](NC(=O)c1cnc2n1[C@](C)(Cc1ccc(C#N)cc1)C(=O)N2c1cc(Cl)c(F)c(Cl)c1)C(=O)NC1(c2ccccn2)CC1,cell-free assay,,competition with immobilised ligand,,1 µM,remaining binding,100%
Cn1c2c(Cl)c(Cl)ccc2c2cc[nH]c(=O)c21,thermal stability,,DSF,,10 µM,ΔTm,2.4 °C
CCN1CCN(Cc2ccc(NC(=O)c3ccc(C)c(Oc4ccnc5[nH]ccc45)c3)cc2C(F)(F)F)CC1,target engagement in cells,inhibitor,chemoproteomics,Huh-7,1 µM,inhibition,-23.4%
CO[C@H]1CC[C@H](CNc2ccc(S(=O)(=O)NC(=O)c3ccc(N4CCN(CC5=C(c6ccc(Cl)cc6)CC(C)(C)CC5)CC4)cc3Oc3cnc4[nH]ccc4c3)cc2[N+](=O)[O-])CC1,cell-free assay,,competition with immobilised ligand,,1 µM,remaining binding,50%
Cc1cc(NC(=O)c2cccc3cc(-c4cccc5[nH]nc(N)c45)ccc23)ccc1F,enzyme activity,inhibitor,,,0.1 µM,activity vs control,89%
CN(C)c1ncnc(-c2ccc3nc(Nc4cc(CN5CCN(C(=O)CC(F)(F)F)CC5)ccn4)[nH]c3c2)c1Cl,cell-free assay,,competition with immobilised ligand,,1 µM,remaining binding,68%
Cc1sc(C(=O)NC2COC2)cc1-n1cc(NC(=O)Nc2c(F)cccc2Cl)cn1,enzyme activity,inhibitor,,,10 µM,remaining activity,103%
COCCOc1nc(-c2ccc(Cl)nc2)nc2c1CN(C(=O)c1ncn3ccccc13)CC2,cell-free assay,,competition with immobilised ligand,,0.1 µM,remaining binding,70%
Nc1ncnc2occ(-c3ccc(NC(=O)Nc4cc(C(F)(F)F)ccc4F)cc3)c12,enzyme activity,inhibitor,,,20 µM,remaining activity,42%
O=C(NC[C@@H]1[C@H]2CN(C(=O)OCc3cc(C(F)(F)F)cc(C(F)(F)F)c3)C[C@@H]12)c1ccc2[nH]nnc2c1,cell-free assay,,competition with immobilised ligand,,1 µM,remaining binding,88%
CC(C)(C)c1nc2c(s1)c1nc(N)ncc1c1ccc(NS(=O)(=O)c3c(F)cccc3F)c(F)c12,enzyme activity,inhibitor,radiometric,,1 µM,remaining activity,87%
C[S+]([O-])c1ccc(-c2nc(-c3ccncc3)c(-c3ccc(F)cc3)[nH]2)cc1 (centres unmarked),cell-free assay,,,,0.5 µM,remaining signal,101%
Cc1c(NC(=O)c2cc(C(N)=O)nc3cc(F)ccc23)c(C(F)(F)F)nn1Cc1ccc(C#N)cc1,binding,,competition with immobilised ligand,,1 µM,remaining binding,65%
